These results are taken from PMC12714840 (Nature Communications, 2025).

In test [1] the target is Human GPR99 (wild-type) (Homo sapiens, UniProt Q96P68). The test is described as follows: IP-one accumulation assay, wild-type receptor. The test is classed as cell-based. To be noted: WT.
The target of test [2] is GPR99/OXGR1 K32A (Homo sapiens, UniProt Q96P68, K32A). The test is described as follows: IP-one accumulation assay, K32A mutant. The test is classed as cell-based. The conditions noted are these: K32A vs WT; oxoglutarate stimulation.
The target in test [3] is GPR99/OXGR1 Y92A (Homo sapiens, UniProt Q96P68, Y92A). The test is described as follows: IP-one accumulation assay, Y92A mutant. The test is classed as cell-based. The conditions noted are these: Y92A vs WT; oxoglutarate stimulation.
The target of test [4] is GPR99/OXGR1 C141A (Homo sapiens, UniProt Q96P68, C141A). The test is described as follows: IP-one accumulation assay, C141A mutant. The test is classed as cell-based. To be noted: C141A vs WT.
For test [5], the target named is GPR99/OXGR1 R148A (Homo sapiens, UniProt Q96P68, R148A). The test is described as follows: IP-one accumulation assay, R148A mutant. The test is classed as cell-based. The conditions noted are these: R148A vs WT.
Test [6] deals with Human GPR99 (WT) (Homo sapiens, UniProt Q96P68). The test is described as follows: cAMP inhibition assay. The test is classed as cell-based. In short, it runs like this: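 HeLa cells transiently expressing human GPR99 for 24 h, pretreated 12 h at 37 °C with 250 ng/mL PTX or vehicle. Cells harvested in HBSS with 5 mM HEPES, 0.1% BSA and 0.5 mM IBMX, then stimulated 30 min with varying ligand concentrations plus 2.5 μM forskolin. cAMP read by LANCE Ultra kit. Data are % of maximal response, mean ± SEM, ≥3 independent experiments; EC50 from three-parameter curve fit.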

Test [7] concerns the target GPR99 (Homo sapiens, UniProt Q96P68). The conditions noted are these: GPR99 recognition of oxoglutarate; cited from earlier work.
Test [8] has as its target GPR99/OXGR1 (Homo sapiens, UniProt Q96P68). To be noted: oxoglutarate for GPR99/OXGR1; no reference given; cited from earlier work.
[9] abbreviates: 250 ng/mL PTX pretreatment 12 h.

By EC50 is commonly meant the midpoint of the concentration-response curve. On to `O=C(O)CCC(=O)C(=O)O` [oxoglutarate, 2-oxoglutarate], for which the “IP1 accumulation (PLC pathway downstream of Gq)” value in test [1] (HeLa) is listed as “increased IP1 accumulation”. Moreover, the “increase in EC50 (IP1 accumulation)” value in test [2] and in test [3] was “more than 100 fold” in each case. Moreover, the “maximum response (Emax), IP1 accumulation” value in test [2] and in test [3] was “remained unchanged” in each case. The “effect of alanine substitution on oxoglutarate-induced receptor activation (IP1)” value in test [4] and in test [5] was “little effect” in each case. For the same compound, in test [6] (HeLa, 2.5 μM forskolin), the “cAMP reduction downstream of Gi coupling” value is recorded as “failed to stimulate cAMP reduction”. In test [7], the EC50 is about 200 µM. Moreover, in test [8], the “affinity (Kd)” value is reported as “hundreds of micromolar”.

Turning to pertussis toxin [PTX], in test [1] (setting [9]), the “effect on LTE4-induced IP1 accumulation” value was “without affecting IP1 accumulation”. Further, in test [6] (setting [9]), the “effect on cAMP response elicited by LTE4” value is “abrogated”.
